Article PMC12164861 (Drug Design, Development and Therapy, 2025)

How the values were obtained:
albumin = settings: cited from earlier work
[1] = Teicoplanin steady-state plasma trough concentration; assay type: in vivo, human; settings: for teicoplanin Cmin: median (interquartile range)
Outline: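 Retrospective cohort of adult ICU patients (Jan 2018–Dec 2023) under therapeutic drug monitoring of the test compound. Venous blood was drawn just before the next dose after at least 6 doses (steady state). Total plasma concentration was measured by HPLC, linear range 3.125–100.0 µg/mL. Target was Cmin ≥ 15.0 μg/mL. Non-normal data are given as median (interquartile range), counts as rate (%).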

[2] = cited from earlier work

| percentage of teicoplanin Cmin >30.0 μg/mL ([1]; all values (64/404)) [%] | teicoplanin Cmin ([1]; patients who did not use caspofungin) | teicoplanin Cmin ([1]; patients who did not use voriconazole) | teicoplanin Cmin ([1]; patients who used caspofungin) | teicoplanin Cmin ([1]; patients who used voriconazole) | percentage of teicoplanin Cmin >30.0 μg/mL ([1]; patients with fungal co-infection) [%] | percentage of teicoplanin Cmin >30.0 μg/mL ([1]; patients without fungal infection) [%] | percentage of teicoplanin Cmin reaching the target (≥15.0 μg/mL) ([1]; year 2018 (12/50)) [%] | percentage of teicoplanin Cmin reaching the target (≥15.0 μg/mL) ([1]; year 2019 (11/18)) [%] | percentage of teicoplanin Cmin reaching the target (≥15.0 μg/mL) ([1]; year 2020 (26/40)) [%] | percentage of teicoplanin Cmin reaching the target (≥15.0 μg/mL) ([1]; year 2021 (34/49)) [%] | percentage of teicoplanin Cmin reaching the target (≥15.0 μg/mL) ([1]; year 2022 (66/88)) [%] | percentage of teicoplanin Cmin reaching the target (≥15.0 μg/mL) ([1]; year 2023 (123/159)) [%] | Molecule | albumin binding (albumin) | probability of target attainment (PTA) ([2]; model-based simulations, higher-dose regimens (12 mg/kg), MIC up to 0.5 mg/L, elderly critically ill patients with pneumonia) | probability of target attainment (PTA) of target Cmin ([2]; simulations, standard dosage regimen, critically ill patients with severe renal dysfunction (eGFR ≤30 mL/min/1.73 m²)) [%] |
| --- | --- | --- | --- | --- | --- | --- | --- | --- | --- | --- | --- | --- | --- | --- | --- | --- |
| – | – | – | – | – | – | – | – | – | – | – | – | – | C[C@@H](c1ncncc1F)[C@](O)(Cn1cncn1)c1ccc(F)cc1F [voriconazole] | 58% | – | – |
| – | – | – | – | – | – | – | – | – | – | – | – | – | CC[C@H](C)C[C@H](C)CCCCCCCCC(=O)N[C@H]1C[C@@H](O)[C@@H](NCCN)NC(=O)[C@@H]2[C@@H](O)CCN2C(=O)[C@H]([C@H](O)CCN)NC(=O)[C@H]([C@H](O)[C@@H](O)c2ccc(O)cc2)NC(=O)[C@@H]2C[C@@H](O)CN2C(=O)[C@H]([C@@H](C)O)NC1=O [Caspofungin] | ≈ 97% | – | – |
| 15.8 | 19.67 (12.38, 25.45) μg/mL | 19.74 (13.22, 26.18) μg/mL | 20.12 (14.67, 26.68) μg/mL | 18.48 (10.84, 24.24) μg/mL | 20.3 | 12.0 | 24.0 | 61.1 | 65.0 | 69.4 | 75.0 | 77.4 | Teicoplanin | – | at least 85% | 52.8 |
